# ARFGAP1 inh: inhibitors of rat ARFGAP1 GAP activity, primary screen, biochemical, fluorescence polarization, GDP tracer | ADP-ribosylation factor GTPase-activating protein 1 (Rattus norvegicus), Q62848 | Arfgap1-stimulated ARF1 GTP hydrolysis, GDP FP detection | inhibition, % at 16.5 µM | actives 0.26% (n = 360,000);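 active = inhibition above a per-plate limit, mean inhibition of low control wells plus 3 SD, cut at about 25% in these data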
#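 System: truncated rat Arfgap1 GAP domain / Medium: HEPES-based buffer, pH 7.5 / Also added: N-terminally truncated human ARF1-GTP substrate / Incubation: enzyme reaction 120 min at 25 °C after 20 min preincubation / Measured by: FP of antibody-bound GDP Alexa 633 tracer, ex 620/em 688 nm / Replicates: singlicate, each compound tested once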
# LEDGF integ inh: blockers of LEDGF/p75-dependent integrase strand transfer – biochemical, TR-FRET, high throughput, primary screen; actives 0.64% (n = 370,000); AID 743269, 2014; TR-FRET IN-LEDGF/p75 DNA integration, Eu/Cy5; inhibition, % at 3.7 µM;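 active = inhibition above the screen-wide mean plus 3 SD, cut at about 13% in these data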;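 note: signal is the Cy5 over europium emission ratio at 671 and 618 nm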
# UHRF1 binding: UHRF1 methylated DNA binding inhibitors, primary screen, counter-screen for MBD2 inhibitor project, biochemical, TR-FRET, human UHRF1, single concentration; UHRF1 binding to methylated oligo; inhibition, % at 4.4 µM; E3 ubiquitin-protein ligase UHRF1 (Homo sapiens), Q96T88; actives 0.75% (n = 370,000); in the data active = inhibition above about 21%;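 note: UHRF1 SRA domain binding a hemimethylated CpG hairpin DNA probe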
# ASAP1 inh: inhibitors of human ASAP1 ArfGAP activity, primary screen, biochemical, fluorescence polarization | AID 624377, 2012 | Arf-GAP with SH3 domain, ANK repeat and PH domain-containing protein 1 (Homo sapiens), … | ASAP1-stimulated ARF1 GTP hydrolysis, GDP FP detection | actives 0.19% (n = 360,000) | inhibition, % at 16.5 µM; in the data active = inhibition above about 25%
# TCR-CD3 inh: inhibitors of human TCR-CD3 interaction, primary screen, biochemical, fluorescence, TAMRA-labeled TCR probe; AID 651800, 2012; T-cell receptor (TCR); actives 0.37% (n = 360,000); inhibition, % at 9.4 µM; in the data active = inhibition above about 19%;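 note: recombinant mutant TCR 2C K166C tagged with TAMRA read by polarization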
# MBD2 DNA inh: inhibitors of MBD2 binding to methylated DNA, primary screen, biochemical, TR-FRET, DNA-binding domain, human. Methyl-CpG-binding domain protein 2 (Homo sapiens), Q9UBB5. MBD2 binding to methylated oligonucleotide. inhibition, % at 4.4 µM. actives 0.31% (n = 370,000); in the data active = inhibition above about 13%
# Target sequence (Q9UBB5 whole entry, looked up, the tested form may be a part): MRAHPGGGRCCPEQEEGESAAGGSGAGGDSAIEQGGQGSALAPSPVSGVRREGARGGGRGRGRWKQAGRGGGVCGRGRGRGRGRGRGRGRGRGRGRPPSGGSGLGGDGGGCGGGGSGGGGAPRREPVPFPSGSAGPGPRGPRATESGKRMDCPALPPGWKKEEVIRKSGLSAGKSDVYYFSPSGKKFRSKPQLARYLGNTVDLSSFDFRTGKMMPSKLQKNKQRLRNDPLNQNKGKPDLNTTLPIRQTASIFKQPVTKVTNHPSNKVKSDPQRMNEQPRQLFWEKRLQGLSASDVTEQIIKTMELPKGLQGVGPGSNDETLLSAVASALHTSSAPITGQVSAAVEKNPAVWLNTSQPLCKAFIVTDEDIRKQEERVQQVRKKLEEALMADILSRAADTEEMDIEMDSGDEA
# IN multimer up: HIV-1 IN multimer formation enhancers, counter-screen for LEDGF/p75 integration inhibitor project, biochemical, TR-FRET; shares compounds with LEDGF integ inh; TR-FRET HIV-1 integrase multimerization; activation, % at 7.7 µM; actives 17% (n = 2,000); in the data active = activation above about 8.9%
# TRFRET interf: TR-FRET optical interference artefacts, confirmation, artefact control for LEDGF/p75-dependent integration inhibitor project, biochemical, HIV-1 IN multimerization | AID 1053135, 2014 | TR-FRET optical interference counterscreen | 2,000 tested, under 10 active | inhibition, % at 7.7 µM | shares compounds with LEDGF integ inh;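 active = inhibition above the mean over all tested compounds plus 3 SD, which no compound reached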
# LEDGF integ conf: inhibitors of HIV-1 IN-LEDGF/p75 DNA integration, confirmation, biochemical, TR-FRET; shares compounds with LEDGF integ inh; TR-FRET LEDGF/p75-dependent HIV-1 integration; inhibition, % at 3.7 µM; actives 36% (n = 2,000); AID 1053136, 2014; in the data active = inhibition above about 14%
# A number is an active result; n = inactive; x = no result shown. A selection: hits, their analogues and other compounds. The true share with any hit is near 2%.
SMILES,ARFGAP1 inh,LEDGF integ inh,UHRF1 binding,ASAP1 inh,TCR-CD3 inh,MBD2 DNA inh,IN multimer up,TRFRET interf,LEDGF integ conf
COc1cccc(C2C(C#N)=C(N)Oc3cc(N)ccc32)c1OC (stereo not given),n,15,n,n,n,n,n,n,n
CC(=O)Nc1ccc(S(=O)(=O)Nc2nc3ccccc3nc2Nc2ccc(C(=O)O)c(O)c2)cc1,n,26,26,n,n,n,23,n,29
S=c1[nH]nc(C2CCCCC2)n1/N=C/c1cccc(Cl)c1Cl,n,n,n,n,n,n,x,x,x
N#CC1(NC(=O)CN2CCc3ccccc3C2)CCCC1,n,n,n,n,n,n,x,x,x
O=C1N(Cc2ccccc2)c2ccccc2OC1(F)F,n,n,n,n,n,n,x,x,x
NC(c1csc(Nc2ccccn2)n1)c1ccccc1Cl (stereo not given),n,15,n,n,n,n,n,n,n
O=C(COC(=O)c1c2c(nc3ccccc13)/C(=C\c1ccco1)CC2)NC1CCCC1,n,28,n,n,n,n,34,n,50
O=C1C=C(O)CC(c2ccco2)C1 (stereo not given),n,38,36,n,n,n,n,n,21
CCC1CN(C(=O)NCc2ccccc2)c2ccccc2O1 (stereo not given),n,n,n,n,n,n,x,x,x
CC1=C2NC(N)=[N+](Cc3ccccc3)CC2n2c(=O)n(-c3ccccc3)c(=O)n2C1 (stereo not given),x,n,n,x,x,n,x,x,x
COCc1cc(N2CCN(C(=O)OC(C)(C)C)C[C@H]2C)ccc1N1CC[C@@H](O)C1,n,13.5,n,n,n,n,n,n,n
O=C1OC(/C=C/c2ccc(Cl)cc2)=NC/1=C/c1ccco1,n,17,n,n,n,n,n,n,n
COc1ccccc1NC(=O)NNC(=O)c1ccc(-c2ccccc2)cc1,n,n,n,n,n,n,x,x,x
COC(=O)C1CN(Cc2cn(Cc3ccc(OC)cc3)nn2)CCS(=O)(=O)N1Cc1ccc(C)cc1 (stereo not given),x,n,n,x,x,n,x,x,x
O=C1CC(c2ccccc2)CC(O)=C1C=NCCN1CCN(Cc2ccccc2)CC1 (stereo not given),n,n,n,n,n,n,x,x,x
O=C(NNC(=O)c1cc2ccccc2o1)c1ccncc1,n,n,n,n,n,n,x,x,x
Oc1cc(Nc2ccccc2)cc2cccnc12,n,n,n,n,n,n,x,x,x
COc1ccc(/C=C2/C(=O)N(c3ccccc3)N=C2C)cc1OC,n,27,n,n,n,n,n,n,n
CCOc1ccc(S(=O)(=O)Nc2cc(SCC(=O)O)c(O)c3ccccc23)cc1,n,25,n,n,n,n,n,n,43

# Source: PubChem
